Results of several laboratories.
Protocols differ between the studies behind these lines.
Target: Aurora kinase B (AURKB, Homo sapiens, UniProt Q96GD4)
Observed: enzyme activity

`CS(=O)(=O)CCNCc1ccc(-c2ccc3ncnc(Nc4ccc(OCc5cccc(F)c5)c(Cl)c4)c3c2)o1` has a remaining activity of 98.4% (0.5 µM).
For `O=C(NCCCNc1nc(Nc2cccc(CN3CCOCC3)c2)ncc1C1CC1)C1CCC1`, the remaining activity was 5% (inhibitor, radiometric; 1 µM).
For `Cc1cnc(NC2CCOCC2)nc1-n1cnc(C(=O)NC(CN)c2cc(F)cc(Cl)c2)c1` (stereo not shown), the remaining activity was 84% (inhibitor, radiometric; 1 µM).
The remaining activity of `COc1cc(Cl)c(C(=O)N[C@@H](CN[C@H]2CC[C@@H](N)CC2)Cc2ccc(C#N)cc2)cc1-c1ccc(CN[C@H](C)c2ccc(C)cc2)o1` is reported as 96% (inhibitor; 1 µM).
`O=C(NCCCNc1nc(Nc2cccc(NC(=O)N3CCCC3)c2)ncc1I)c1cccs1` has a remaining activity of 3% (inhibitor, radiometric; 1 µM).
`O=C(Nc1cnn(-c2csc(C(=O)NC3COC3)c2)c1)Nc1c(F)cccc1Cl` has a remaining activity of 69.8% (inhibitor; 5 µM).
`O=C1Nc2ccc(Cl)cc2C1=Cc1cc(Cl)c(O)c(Cl)c1` gave a remaining activity of 9.19% (0.5 µM).
The remaining activity of `Cc1nn(CC(F)(F)F)cc1Nc1ncc(Br)c(NCc2ccc(S(N)(=O)=O)cc2)n1` is reported as 87% (inhibitor, radiometric; 1 µM).
With `COc1cc(Nc2cnc(C#N)c(O[C@H](C)CN(C)C)n2)ncc1-c1cnn(C)c1` the remaining activity was 42% (inhibitor, radiometric; 1 µM).
`COc1cc2c(N3CCN(C(=O)Nc4ccc(OC(C)C)cc4)CC3)ncnc2cc1OCCCN1CCCCC1` gave a remaining activity of 89.6% (0.5 µM).
`CN1CCc2cc(Nc3ncc(C4CC4)c(NCCCNC(=O)C4CCC4)n3)ccc2C1` gave a remaining activity of 8% (inhibitor, radiometric; 1 µM).
`Cn1c(=O)n(-c2ccc(C(C)(C)C#N)cc2)c2c3cc(-c4cnc5ccccc5c4)ccc3ncc21` gave a remaining activity of 101% (inhibitor; 10 µM).
With `CCN(CC)c1ccc(C2=NNC(=O)CC2C)cc1[N+](=O)[O-]` (stereo not shown) the remaining activity was 118% (inhibitor; 10 µM).
With `CC(C)(O)[C@H]1CC[C@H](Nc2ccc3ncc(-c4cccc(C(F)(F)F)c4)n3n2)CC1` the remaining activity was 82.1% (inhibitor; 1 µM).
The remaining activity of `FC(F)c1nc2ccccc2n1-c1nc(N2CCOCC2)nc(N2CCOCC2)n1` is reported as 94% (inhibitor; 10 µM).
`Cc1nn(CC(F)(F)F)cc1Nc1nccc(NCCc2cnc[nH]2)n1` has a remaining activity of 71% (inhibitor, radiometric; 1 µM).
`CC(C)(C)c1nc2c(s1)c1nc(N)ncc1c1ccc(NS(=O)(=O)c3c(F)cccc3F)c(F)c12` has a remaining activity of 90% (inhibitor, radiometric; 1 µM).
`Cc1nn(CC(F)(F)F)cc1Nc1ncc(C2CC2)c(NCc2ccc(S(N)(=O)=O)cc2)n1` has a remaining activity of 102% (inhibitor, radiometric; 1 µM).
For `Nc1nc(Nc2ccccc2)sc1C(=O)c1c(F)cccc1F`, the remaining activity was 24% (inhibitor; 10 µM).
